Activity calls are given as the source filed them. No cut-off for these calls is given here.
Legend:
[1] = test system: HL-60; assay: Cytotoxicity against human HL60 cells after 24 hrs by MTT assay; format: functional, cell-based; details: HL-60, 24 h
How it was run: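 HL-60 cells kept in RPMI 1640 with 10% FBS, no antibiotics, 37 °C, humidified 5% CO2. Cells (9 × 10^5 cells/mL) exposed to compound in 96-well plates for 24 h at 37 °C. MTT in PBS (5 mg/mL) added for 2 h, then DMSO, shaken 1 h and read photometrically. IC50 determined; cisplatin reference.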

[2] = test system: Escherichia coli; assay: Antibacterial activity against Escherichia coli assessed as zone of inhibition at 5 uL and 32 degC after 36 hrs by disk diffusion method; format: functional
How it was run: (§1)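 Disc diffusion on AC agar, each strain spread evenly over the medium; test compounds given as 1% (w/v) DMSO solutions. Plates covered and incubated 36 h at 32 °C, then the diameter of the zone of inhibited growth measured in mm. Tetracycline served as antibacterial reference.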

[3] = (§2) Antibacterial activity against Pseudomonas antimicrobica assessed as zone of inhibition at 5 uL and 32 degC after 36 hrs by disk diffusion method; format: functional, Burkholderia gladioli; how it was run: as §1
[4] = test system: Staphylococcus equorum; assay: Antibacterial activity against Staphylococcus equorum assessed as zone of inhibition at 5 uL and 32 degC after 36 hrs at by disk diffusion method; format: functional; how it was run: as §1
[5] = test system: Streptococcus entericus; assay: Antibacterial activity against Streptococcus entericus assessed as zone of inhibition at 5 uL and 32 degC after 36 hrs by disk diffusion method; format: functional; how it was run: as §1
[6] = test system: Yarrowia lipolytica; assay: Antifungal activity against Yarrowia lipolytica assessed as zone of inhibition at 5 uL and 28 degC after 36 hrs by disk diffusion method; format: functional
How it was run: (§3)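 Agar disc diffusion with the test compound applied as a 1% (w/v) DMSO solution. Yeasts were grown on AC agar and Aspergillus niger on potato dextrose broth agar, each strain spread evenly. Plates were covered and kept 36 h at 28 °C, and the inhibition zone diameter was read in mm. Clotrimazole served as reference.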

[7] = test system: Nakaseomyces glabratus; assay: Antifungal activity against Candida glabrata assessed as zone of inhibition at 5 uL and 28 degC after 36 hrs by disk diffusion method; format: functional; how it was run: as §3
[8] = test system: Aspergillus niger; assay: Antifungal activity against Aspergillus niger assessed as zone of inhibition at 5 uL and 28 degC after 36 hrs by disk diffusion method; format: functional; how it was run: as §3
[9] = Antifungal activity against Hyphopichia burtonii assessed as zone of inhibition at 5 uL and 28 degC after 36 hrs by disk diffusion method; format: functional; how it was run: as §3
[10] = test system: Burkholderia gladioli; assay: as §2; format: functional; how it was run: as §1

Row | Compound | IC50 [1] | diameter of the inhibition zone (DIZ) [2] | diameter of the inhibition zone (DIZ) [3] | diameter of the inhibition zone (DIZ) [4] | diameter of the inhibition zone (DIZ) [5] | diameter of the inhibition zone (DIZ) [6] | diameter of the inhibition zone (DIZ) [7] | diameter of the inhibition zone (DIZ) [8] | inhibition zone (IZ) [9] | diameter of the inhibition zone (DIZ) [10] | diameter of the inhibition zone (DIZ) [9]
1 | CC(C)CCC[C@@H](C)[C@H]1CC[C@H]2C3=CCn4c(=O)c5ccccc5c(=O)n4[C@@H]3CC[C@]12C | 17 µM | inactive | 7 mm | inactive | inactive | inactive | 10 mm | inactive | 7 mm |  | 
2 | CC(C)=CCCC1=CCn2c(=O)ccc(=O)n2C1 | 41 µM | inactive |  | inactive | inactive | inactive | inactive | inactive |  | inactive | inactive
3 | CC(C)CCC[C@@H](C)[C@H]1CC[C@H]2C(/C=C/CO)=CCC[C@]12C | 32 µM | 10 mm | 18 mm | 12 mm | 14 mm | inactive | 18 mm | inactive | 22 mm |  | 
4 | CC(C)CCC[C@@H](C)[C@H]1CC[C@H]2C3=CC[C@@H]4C(=O)NC(=O)[C@@H]4[C@@H]3CC[C@]12C | 16 µM | 24 mm | 11 mm | 14 mm | 15 mm | inactive | 15 mm | inactive |  |  | inactive
5 | CC(C)CCC[C@@H](C)[C@H]1CC[C@H]2C(CCCCN3C(=O)C=CC3=O)CCC[C@]12C (mixture of isomers) | 14 µM | 10 mm | 9 mm | 11 mm | 12 mm | inactive | 8 mm | inactive | 9 mm |  | 
6 | CC(C)CCC[C@@H](C)[C@H]1CC[C@H]2C(CCCCO)CCC[C@]12C (mixture of isomers) | 13 µM |  |  |  |  |  |  |  |  |  | 
7 | Clc1ccccc1C(c1ccccc1)(c1ccccc1)n1ccnc1 [CLOTRIMAZOLE] |  |  |  |  |  | 18 mm | 18 mm | 13 mm | 20 mm |  | 
8 | CCN1C(=O)[C@H]2[C@H](CC=C3[C@H]2CC[C@]2(C)[C@@H]([C@H](C)CCCC(C)C)CC[C@@H]32)C1=O | 13 µM | 7 mm | 7 mm | 8 mm | 11 mm | inactive | 8 mm | inactive | 7 mm |  | 
9 | CCCN1C(=O)[C@H]2[C@H](CC=C3[C@H]2CC[C@]2(C)[C@@H]([C@H](C)CCCC(C)C)CC[C@@H]32)C1=O | 7 µM | 7 mm | 7 mm | inactive | 7 mm | 10 mm | 6 mm | inactive | 14 mm |  | 

— ChEMBL document CHEMBL1806372, “Cytotoxic ring A-modified steroid analogues derived from Grundmann's ketone” (Eur J Med Chem, 2011)
